Bioassay records deposited in PubChem BioAssay by several laboratories.
An excerpt weighted towards active compounds, which were near 9.4% of everything screened.
T cruzi repl: blocks replication of Trypanosoma cruzi. T. cruzi beta-gal in NIH3T3, luminescence, 90 h. inhibition, % (test concentration not listed). 1.4% of 300,000 active. AID 1885;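 active means mean inhibition across valid replicates above about 55%, limit read from the data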;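 further: signal also drops with host cell toxicity which is not excluded here; higher percent means less beta-gal luminescence so fewer parasites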
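System – NIH/3T3 host cells with β-galactosidase reporter T. cruzi · Doses – single 50 nL compound addition per well in DMSO · Reagent – 5000 T. cruzi trypomastigotes/well · Medium – Low-serum DMEM with 2% FBS · Timing – ≥90 h infection period, 3 h prior cell attachment · Evaluation – parasite load inhibition, % · Technique – GalScreen luminescence, 60 min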
CSC inhib: cancer stem cell inhibition; cancer stem cell-like cells viability, luminescence; 1.1% of 300,000 active; inhibition, % at 7.5 µM; in the data active means inhibition above about 75%; tested in HMLE shEcad cells
Lmaj promast: Leishmania major promastigote growth inhibition; Leishmania major promastigotes, resazurin fluorescence viability; AID 1063; inhibition, % at 10 µM; 9% of 200,000 active; in the data active means inhibition above about 50%;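 further: promastigotes grown with compound for 44 hours at 28 °C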
Beta apoptosis: blocks beta cell apoptosis; protection from apoptosis, % (concentration not given with the values); INS-1E cytokine-induced death, ATP luminescence, 48 h; percent of positive-control rescue, neutral wells zero; 0.8% of 300,000 active; AID 435005;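 active means Every replicate reaches about 75%, or at least half do and their mean reaches it too, limit read from the data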;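 further: higher means more ATP so stronger rescue from cytokine killing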
SKKanGAS inh: blocks kanamycin growth of S. pyogenes SKKanGAS strain; BacTiter-Glo, 6 h; inhibition, % at 7.5 µM; 1.3% of 300,000 active; AID 1662;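 active means mean replicate score, as percent of positive control median, at least 50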;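 further: strain carries kanamycin resistance gene driven by streptokinase promoter and grows in 40 µg/ml kanamycin; loss of luminescence reflects streptokinase promoter inhibition or plain growth inhibition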
Mdm2-MdmX inh: inhibitors of human Mdm2/MdmX interaction | O15151+Q00987 | SaOS-2 split-luciferase Mdm2/MdmX complementation, luminescence | inhibition, % at 8 µM | 3% of 330,000 active | AID 485346;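 active means inhibition of at least 50% at 8 µM in the primary screen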
Target sequence (O15151 whole entry, looked up): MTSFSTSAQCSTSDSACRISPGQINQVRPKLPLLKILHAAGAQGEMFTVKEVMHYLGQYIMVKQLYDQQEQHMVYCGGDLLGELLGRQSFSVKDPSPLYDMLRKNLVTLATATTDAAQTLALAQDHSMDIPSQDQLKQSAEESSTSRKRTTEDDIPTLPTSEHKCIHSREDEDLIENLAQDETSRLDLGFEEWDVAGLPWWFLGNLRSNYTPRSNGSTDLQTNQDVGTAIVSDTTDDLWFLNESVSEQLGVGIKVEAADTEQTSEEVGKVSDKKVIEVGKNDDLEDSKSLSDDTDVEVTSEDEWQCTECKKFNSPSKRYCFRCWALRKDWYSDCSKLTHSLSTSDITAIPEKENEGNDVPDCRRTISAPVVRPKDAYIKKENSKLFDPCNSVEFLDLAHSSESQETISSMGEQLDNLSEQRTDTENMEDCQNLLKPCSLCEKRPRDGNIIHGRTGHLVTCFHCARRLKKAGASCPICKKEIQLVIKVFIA
Target sequence (Q00987 whole entry, looked up): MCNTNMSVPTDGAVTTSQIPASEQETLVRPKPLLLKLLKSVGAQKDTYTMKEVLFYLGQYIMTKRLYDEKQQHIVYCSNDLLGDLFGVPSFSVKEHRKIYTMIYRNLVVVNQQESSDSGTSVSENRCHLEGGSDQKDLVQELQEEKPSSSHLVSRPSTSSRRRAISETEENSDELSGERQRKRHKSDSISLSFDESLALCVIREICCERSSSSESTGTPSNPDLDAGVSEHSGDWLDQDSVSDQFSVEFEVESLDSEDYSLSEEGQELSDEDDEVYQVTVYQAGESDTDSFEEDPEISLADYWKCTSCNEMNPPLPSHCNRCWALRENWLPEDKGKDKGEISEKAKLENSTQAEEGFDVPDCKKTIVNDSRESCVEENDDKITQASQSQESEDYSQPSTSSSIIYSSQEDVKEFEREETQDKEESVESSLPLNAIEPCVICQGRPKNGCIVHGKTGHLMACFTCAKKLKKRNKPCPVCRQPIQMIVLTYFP
Each line names hits and unclear results; the compound was inactive in the other large screens.

Cn1cc(Cl)c(/C(N)=N/OC(=O)c2ccccc2C(F)(F)F)n1	none (no result: Lmaj promast)
CC(C)Cn1c(N)c(C(=O)COC(=O)c2cc(-c3ccccc3)nc3ccccc23)c(=O)n(C)c1=O	Lmaj promast 99.5
Clc1ccc(CSc2nnc(-c3ccc4c(c3)OCO4)o2)cc1	none
COc1ccc(N(CC(=O)Nc2ccc(OC)c(OC)c2)S(=O)(=O)c2ccccc2)cc1Cl	none (no result: Lmaj promast)
CCN(CC)CCNC(=O)C12CC3CC(C)(CC(C)(C3)C1)C2	Lmaj promast 94
CCCc1nnc(NC(=O)c2c(O)c3cccc4c3n(c2=O)CCC4)s1	SKKanGAS inh 87.3 (no result: Lmaj promast)
O=[N+]([O-])c1ccc(/C=N/Nc2nc(N3CCCC3)nc(N3CCCC3)n2)o1	T cruzi repl 64, Lmaj promast 99
COc1cccc(NC(=O)Cc2cccs2)c1	none (no result: T cruzi repl)
CN(C1CCCCC1)S(=O)(=O)c1ccc2c(c1)CCC(=O)N2	none (no result: T cruzi repl, CSC inhib, Lmaj promast, Beta apoptosis, SKKanGAS inh)
COc1ccc(C2C(C(=O)c3ccccc3)N3c4ccccc4C=CC3C2[N+](=O)[O-])cc1 (stereo not given)	none (no result: T cruzi repl, CSC inhib, Beta apoptosis, SKKanGAS inh, Mdm2-MdmX inh)
Cn1cc(S(=O)(=O)Nc2ccc(OC(F)(F)F)cc2)c(=O)n(C)c1=O	none (no result: Lmaj promast)
COc1ccccc1NS(=O)(=O)c1cccc(NC(=O)Cc2cccs2)c1	Lmaj promast 98
CCC(C)(C)NC(=O)C(c1ccc(F)cc1)N(Cc1cccs1)C(=O)c1cnccn1 (stereo not given)	none (no result: Beta apoptosis)
CCOc1ccc(C(=O)NC(=S)Nc2ccc(NC(=O)CC)cc2)cc1[N+](=O)[O-]	SKKanGAS inh 53
Nc1c(S(=O)(=O)c2cccs2)c2nc3ccccc3nc2n1Cc1cccs1	none
O=C(Nc1ccc(Cl)cn1)C1CCCN1S(=O)(=O)c1cccc2ccccc12 (stereo not given)	none
CCc1ccc(-c2cc(C(=O)N/N=C/c3ccccn3)[nH]n2)cc1	Lmaj promast 74
CCCCOc1ccc(C(=O)NCC(=O)NCCCn2nc(C)cc2C)cc1	none (no result: T cruzi repl, CSC inhib, Lmaj promast, SKKanGAS inh)
CC(C)OCCCNC(=O)c1cc(S(=O)(=O)N2CCc3ccccc32)cn1C	none (no result: Lmaj promast)
CC1CCN(C(c2ccc(N(C)C)cc2)c2nnnn2Cc2ccc(F)cc2)CC1 (stereo not given)	none
O=C(COC(=O)c1cc(=O)[nH]c2ccccc12)NCc1ccccc1	none (no result: T cruzi repl, Lmaj promast, SKKanGAS inh)
COc1ccccc1C(c1nnnn1Cc1ccco1)N1CCN(c2cccc(C)c2C)CC1 (stereo not given)	T cruzi repl 74, Lmaj promast 74
Cn1c(-c2cc(Br)ccc2O)n[nH]c1=S	SKKanGAS inh 67.4
CCCCc1nc(SCC(=O)Nc2cccc(Cl)c2)n[nH]1	none (no result: Lmaj promast, Beta apoptosis)
Cc1ccccc1S(=O)(=O)c1c(C)cc(C)n(CC(C)C)c1=O	Lmaj promast 91
CCCCCOc1ccc(Cl)cc1CN1CCOCC1	Lmaj promast 79.6
O=C1c2cccc(OCC(=O)N3CCCc4ccccc43)c2CCN1Cc1ccccc1	CSC inhib 88
Cc1ccc(-n2nnc3c(SCC(=O)NCC4CCCO4)ncnc32)cc1 (stereo not given)	Lmaj promast 86
Cc1nc(OCc2c(C)noc2C)c2ccccc2n1	none (no result: CSC inhib)
COc1ccc(/C=C/CN2CCN(Cc3cccc(OC)c3)C(CCO)C2)cc1 (stereo not given)	Lmaj promast 93.4
Cc1cc(C)n(/N=C/c2cccc([N+](=O)[O-])c2)c(=O)c1	none (no result: CSC inhib, Beta apoptosis)
CSCc1cc(N(C)c2ccccc2)nc(-c2ccccn2)n1	T cruzi repl 60, SKKanGAS inh 75 (no result: Lmaj promast)
O=C(NCc1ccccc1)c1cccc(NC(=O)c2ccco2)c1	Lmaj promast 98
O=C(Nc1ccc(S(=O)(=O)N2CCCCC2)cc1)c1ccc(Cl)nc1	none (no result: T cruzi repl, Lmaj promast, SKKanGAS inh)
CCC(=O)OCC(=O)c1c(N)n(Cc2ccccc2)c(=O)n(C)c1=O	none
COc1ccc(-c2c(-c3ccc(O)cc3O)n[nH]c2C(F)(F)F)cc1	none (no result: Lmaj promast)
COc1ccc(C(=O)c2sc(Nc3ccccc3)c(C(=O)Nc3ccc(OC)c(OC)c3)c2N)cc1	none
OC(CSc1ccc(F)cc1)CN1CCN(c2ccccc2)CC1 (stereo not given)	Lmaj promast 68
O=C(NC(=S)Nc1ccccc1N1CCCC1)c1cccs1	none (no result: Lmaj promast)
CSC1=NCCN1C(=O)C12CC3CC(CC(C3)C1)C2	Lmaj promast 51
